# Hits are enriched below; roughly 1.3% of the tested compounds scored in any of these assays.
# H9c2 TAG inh = reduces triacylglycerol accumulation in H9c2 cells. Nile Red lipid (TAG) fluorescence; cells loaded with 200 µM oleic acid. inhibition, % at 12.5 µM. actives 0.66% (n = 230,000). AID 651582;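 active = pattern-corrected inhibition of lipid staining of at least 50% with the nuclear-stain viability signal not falling by more than 50%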;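 note: 0% = DMSO wells and 100% = triacsin C control wells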
# Hck-Nef inh = inhibitors of human Hck kinase activated by Nef; P08631; Recombinant Hck-YEEI plus Nef, Z-Lyte FRET kinase assay; inhibition, % at 20 µM; actives 0.68% (n = 220,000); AID 463187;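 active = Hck-Nef kinase inhibition above about 50%, limit read from the data; inactive = inhibition below that limit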;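 note: 0% = DMSO with Hck plus Nef and 100% = Hck alone without Nef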
# PKD1 kinase inh = PKD1 (human) kinase inhibition. inhibition, % (concentration not given with the values). AID 797. actives 0.056% (n = 200,000). Q15139. PKD1 kinase fluorescence polarization assay; in the data active = inhibition above about 50%
# PERK inh = blocks human PERK kinase | AID 1416 | inhibition, % at 5.6 µM | CHO PERK-DD fusion, SEAP luminescence translation reporter | actives 0.17% (n = 220,000);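 active = inhibition above the mean inhibition of all tested compounds plus 3 SD, set separately per screening campaign, cut at about 2.9% in these data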;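 note: PERK kinase domain activated by AP20187 dimerizer at 100 nM; 0% = DMSO with dimerizer and 100% = rapamycin at 8.4 µM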
# Target sequence (Q9NZJ5 whole entry, looked up, the tested form may be a part): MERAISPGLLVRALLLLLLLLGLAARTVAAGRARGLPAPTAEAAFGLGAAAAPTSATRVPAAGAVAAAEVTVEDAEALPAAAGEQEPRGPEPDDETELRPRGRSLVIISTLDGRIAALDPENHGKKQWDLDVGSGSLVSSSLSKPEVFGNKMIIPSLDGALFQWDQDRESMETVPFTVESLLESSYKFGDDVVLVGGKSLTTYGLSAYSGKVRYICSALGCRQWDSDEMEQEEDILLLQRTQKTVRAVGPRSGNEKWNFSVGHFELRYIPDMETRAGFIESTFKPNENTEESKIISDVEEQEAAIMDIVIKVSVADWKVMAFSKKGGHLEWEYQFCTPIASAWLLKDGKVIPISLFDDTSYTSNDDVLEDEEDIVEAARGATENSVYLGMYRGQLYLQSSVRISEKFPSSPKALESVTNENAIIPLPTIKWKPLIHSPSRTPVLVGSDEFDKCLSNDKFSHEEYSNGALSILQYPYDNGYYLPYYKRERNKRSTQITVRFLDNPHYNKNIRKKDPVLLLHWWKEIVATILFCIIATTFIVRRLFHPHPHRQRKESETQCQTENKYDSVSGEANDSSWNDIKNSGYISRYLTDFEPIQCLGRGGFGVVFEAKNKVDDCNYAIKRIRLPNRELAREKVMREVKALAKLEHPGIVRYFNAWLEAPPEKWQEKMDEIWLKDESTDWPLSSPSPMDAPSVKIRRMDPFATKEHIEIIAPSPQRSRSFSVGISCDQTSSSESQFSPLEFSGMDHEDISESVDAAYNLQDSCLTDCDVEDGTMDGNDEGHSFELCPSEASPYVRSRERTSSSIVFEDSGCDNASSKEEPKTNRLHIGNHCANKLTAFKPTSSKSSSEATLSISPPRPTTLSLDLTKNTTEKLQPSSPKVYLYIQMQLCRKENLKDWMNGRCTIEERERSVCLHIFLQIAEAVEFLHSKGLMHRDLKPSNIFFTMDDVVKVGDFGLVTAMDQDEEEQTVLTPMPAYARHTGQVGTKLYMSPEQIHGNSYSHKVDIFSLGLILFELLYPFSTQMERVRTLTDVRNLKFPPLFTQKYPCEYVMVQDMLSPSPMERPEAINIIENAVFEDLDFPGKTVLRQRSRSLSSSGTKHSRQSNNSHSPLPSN
# MDM2 E3 inh = blocks human Mdm2 ubiquitin ligase activity | Q00987 | actives 0.11% (n = 210,000) | signal enhancement, % at 5 µM | cell-based MDM2 ubiquitination luciferase reporter, 2 h; 0 = plate control, 100 = twice control, blank-subtracted;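 active = signal enhancement of 30% or more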;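 note: luminescence tracks abundance of the self-degrading MDM2-luciferase fusion protein; higher signal means inhibition of MDM2 E3 ligase activity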
#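 system = mammalian cells stably expressing self-ubiquitinating, self-degrading MDM2 E3–luciferase fusion | quantity = 2000 cells per well seeded | incubation = 4 h cell settling then 2 h compound exposure, 37 °C | signal = SteadyLite luminescence, 15 min reagent step | benchmarks = plate control and blank wells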
# Rad51 HR inh = Rad51 (human) homologous recombination inhibition; hRad51 DNA strand exchange, fluorescence dequenching; inhibition, % at 10 µM; actives 0.085% (n = 200,000); Q06609;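 active = inhibition above 40% at the single screening dose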;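 note: 0% = DMSO control wells and 100% = blanks with heterologous ssDNA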
#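 System: human Rad51 nucleoprotein filaments preassembled on unlabelled ssDNA. Reagent: labelled 47-mer dsDNA for strand exchange. Schedule: 30-min compound preincubation and 15-min exchange, both room temperature. Measured by: FRET fluorescence dequenching, excitation 485 nm, emission 520 nm. Read-out: Fluorescence-based percent inhibition, control- and blank-normalised. Benchmarks: plate controls and plate blanks.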
# Active calls of the source: *; · = no result given.
SMILES,H9c2 TAG inh,Hck-Nef inh,PKD1 kinase inh,PERK inh,MDM2 E3 inh,Rad51 HR inh
O=C(COc1ccc([N+](=O)[O-])cc1)NCc1ccncc1,·,1,2,1,-3,-17
CCc1cccc(C)c1NC(=O)Nc1ccc2c(c1)OCO2,1,13,0,3.5*,-30,-4
CC1=C(CC(=O)c2ccc(Cl)cc2)C(=O)c2ccccc2C1=O,·,-1,-4,2.9*,-10,-7
CC1(C)ON=C(c2ccc(C(F)(F)F)cc2)NC1=O,9,·,·,·,·,·
CC1(C)Oc2ccc3ccc(=O)oc3c2-c2cn[nH]c21,1,29,90*,-1,-14,1
Cn1nc(C(C)(C)C)cc1C(=O)N1CCC(C)(C(=O)NS(=O)(=O)C2CC2)C1 (stereo unspecified),5,·,·,·,·,·
Cc1nc(N)c(C#N)c(-c2ccccc2)c1C,2,1,0,1,-8,-8
Cc1cccc(OCc2n(CC(=O)OC3CC(C)CCC3C(C)C)c3ccccc3[n+]2C)c1 (stereo unspecified),98*,5,-6,0,-13,14
Cc1onc(-c2ccccc2)c1C(=O)Nc1ccccc1N1CCOCC1,-27,1,-2,0,-12,-7
COC(=O)c1cc(C)nc(Nc2nc(C(N)Cc3ccc(Cl)cc3)cs2)n1 (stereo unspecified),13,·,·,·,·,·
CCS(=O)(=O)N1CCC(C(=O)NCc2ccc(F)cc2)CC1,·,3,3,3.4*,-1,-4
Cc1nn(C)c(Cl)c1C(=O)NCC(=O)NCc1ccccc1,-2,22,0,1,-7,42*
COc1cccc2sc(Nc3nc(-c4ccncc4)cs3)nc12,57*,17,3,0,0,·
Cc1cc(OC(=O)c2cc(F)c(F)cc2Cl)nc(C)n1,·,0,-17,2,-6,-4
COc1ccc(OCCc2nnc(N)s2)cc1,3,1,-9,0,2,1
COc1ccc(C(=O)Nc2ccccc2C(=O)NCc2ccco2)cc1OC,·,-6,-3,0,-7,6
O=C(NN1CCOCC1)c1ccc(Cl)s1,3,10,3,0,-88,-9
CCN(CC)CCCn1c2c(c(SCC(=O)Nc3ccc(OC(F)(F)F)cc3)nc1=O)CCC2,9,·,·,·,·,·
CSc1nc(N(CCO)CCO)c2sc3nc(-c4ccco4)c4c(c3c2n1)CCC4,9,77*,-6,1,-17,1
O=C1CCC/C=C/C[C@@H](CC(=O)N(CCO)Cc2ccccc2)C(=O)NC[C@@H](c2ccccc2)O1,0,·,·,·,·,·
CC(/C=C1\SC(=S)N(NS(=O)(=O)c2ccccc2)C1=O)=C\c1ccccc1,7,74*,·,1,-8,-11
CC1=C(C#N)C(=O)N(C2CCS(=O)(=O)C2)C(=O)/C1=C\c1ccco1 (stereo unspecified),·,100*,·,1,-14,-53
Cc1c(NC(=O)C(C)OC(=O)/C=C/c2ccc3c(c2)OCO3)c(=O)n(-c2ccccc2)n1C (stereo unspecified),8,3,-7,1,-1,-4
CC(C)(C)N1CCC1CN (stereo unspecified),·,15,·,4.5*,5,0
COc1ccccc1S(=O)(=O)N(C)C[C@@H]1OCc2cnnn2CCCC(=O)N([C@@H](C)CO)C[C@H]1C,-5,·,·,·,·,·
SMILES,H9c2 TAG inh,Hck-Nef inh,PKD1 kinase inh,PERK inh,MDM2 E3 inh,Rad51 HR inh
CC(C)=CCC/C(C)=C/CNC(=O)C[C@H]1C[C@H](C(=O)N(C(C)C)C(C)C)[C@@]2(C)c3[nH]c4ccc(Cl)cc4c3CCN2C1=O,46,·,·,·,·,·
O=C(Cn1cc[n+](CC(=O)c2ccccc2)c1)c1ccccc1,-4,0,-4,1,-11,-1
O=[N+]([O-])c1cccc(/C=C/c2nc[nH]c2[N+](=O)[O-])c1,-3,8,·,1,-10,-3
CC(C)c1cc(NCCCN2CCOCC2)n2c(nc3ccccc32)c1C#N,·,54*,-6,-1,-5,-1
CC(C)=NNc1nc2c(c(=O)[nH]c(=O)n2C)n1CCc1ccccc1,·,19,-6,0,-12,13
COC(=O)C1=C(C)N(Cc2ccccc2)C(=NCc2cccc(C(F)(F)F)c2)N[C@H]1c1cccc(C(F)(F)F)c1,122,·,·,·,·,·
Cc1c(Nc2cc(Cl)c3nonc3c2[N+](=O)[O-])c(=O)n(-c2ccccc2)n1C,102*,9,1,0,13,25
COc1cc(-c2nc3ccccc3s2)ccc1O,·,155*,1,0,-4,-6
O=c1oc2c(CN3CCOCC3)c(O)ccc2c2c1CCCC2,0,54*,-6,-1,-5,-4
CC(/C=C1\SC(=S)N(NC(=O)c2ccc(C)cc2)C1=O)=C\c1ccccc1,0,-1,6,0,23,-3
CSC(=Nc1ccccc1)Nc1ccccc1,0,7,·,2.9*,-10,1
CCN(CC)C(=O)CN1CCN(c2ncccn2)CC1,·,-2,0,0,53*,·
CCn1nnc(NC(=O)COc2ccc([N+](=O)[O-])cc2)n1,5,14,·,3.0*,-3,20
O=[N+]([O-])c1ccc(C2NS(=O)(=O)N=C3CCCCCN32)cc1 (stereo unspecified),-3,6,·,3.6*,-10,0
O=C1c2ccncc2C(=O)N1c1cccc(Cl)c1,5,22,2,4.0*,-26,2
O=c1nc(N/N=C/c2c[nH]c3ccccc23)cn[nH]1,-1,39,·,2,-34,10
COCCN(CCOC)Cc1c(O)ccc2c3c(c(=O)oc12)CCC3,-10,72*,1,-1,-9,-4
Cc1ccc(-n2c(=O)c(C#N)cc3c(=O)n4cccc(C)c4nc32)cc1,·,67*,1,0,-2,-1
NC(=O)CSc1nnc(CSc2ncccn2)n1-c1ccccc1,-5,-6,5,3.0*,-12,·
O=C(CSc1ccncc1)Nc1ccc2ccccc2c1,-14,18,71*,1,1,-12
Cc1ccc2c(c1C)NC(C)CC2C (stereo unspecified),-5,0,2,3.4*,-15,7

# Screening data as filed in PubChem.
